Here are results for 7 molecules from ChEMBL document CHEMBL1148903, “New decalin derivatives, eujavanoic acids A and B, from Eupenicillium javanicum” (2004).

Calls of active or inactive are those of the source. The rule behind the calls is not given here.

Assay [1] relates to Aspergillus fumigatus. Nature of the assay: Antifungal activity against Aspergillus fumigatus at 0.5 mg/disk after 48 hrs. It is filed as functional. An outline of the steps:
(§1)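 Paper disk diffusion assay against Aspergillus fumigatus on potato dextrose agar. Compound was applied per disk, and activity was recorded after 48 h incubation. Other assay conditions follow an earlier published method.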

The subject of assay [2] is Aspergillus fumigatus. The assay can be described thus: Antifungal activity against Aspergillus fumigatus at 10 mg/disk after 48 hrs. It is filed as functional. An outline of the steps: as §1
For assay [3], the system named is Aspergillus fumigatus. The assay can be described thus: Antifungal activity against Aspergillus fumigatus at 5 mg/disk after 48 hrs. It is filed as functional. The method in brief: as §1
Assay [4] has as its system Aspergillus fumigatus. Nature of the assay: Antifungal activity against Aspergillus fumigatus at 1 mg/disk after 48 hrs. It is filed as functional. The method in brief: as §1
Assay [5] concerns Aspergillus fumigatus. The assay can be described thus: Antifungal activity against Aspergillus fumigatus up to 100 ug/disk after 48 hrs. It is filed as functional, organism-based. The method in brief: as §1

On to `CCOC(=O)C[C@H](O)C[C@H](O)CC[C@@H]1[C@@H]2C(=CCC[C@@H]2OC(=O)[C@@H](C)CC)C=C[C@@H]1C`, for which the outcome with Aspergillus fumigatus [1], in the assay on Aspergillus fumigatus [2], with Aspergillus fumigatus [3] and in the assay on Aspergillus fumigatus [4] was inactive.

Turning to `C[C@@H]1[C@H](O)[C@@H](C)/C=C/C=C/C=C/C=C/C=C/C=C/C=C/[C@H](O[C@@H]2O[C@H](C)[C@@H](O)[C@H](N)[C@@H]2O)C[C@@H]2O[C@](O)(C[C@@H](O)C[C@@H](O)[C@H](O)CC[C@@H](O)C[C@@H](O)CC(=O)O[C@H]1C)C[C@H](O)[C@H]2C(=O)O` [AMPHOTERICIN B], the “inhibition zone (IZ)” value in the assay on Aspergillus fumigatus [2] is listed as 13 mm; in the assay on Aspergillus fumigatus [3] it was 14 mm; with Aspergillus fumigatus [4] it was 11 mm.

With `C[C@@H]1[C@H](CC[C@@H](O)C[C@@H](O)CC(=O)O)[C@H]2CCCCC2=C[C@H]1O`, the result with Aspergillus fumigatus [5] was inactive.

With `C[C@H]1C=CC2=CCC[C@H](O)[C@@H]2[C@H]1CC[C@@H](O)C[C@@H](O)CC(=O)O`, the outcome with Aspergillus fumigatus [5] was inactive.

For `CC[C@H](C)C(=O)O[C@H]1CCC[C@@H]2C=C[C@H](C)[C@H](CC[C@@H](O)C[C@@H](O)CC(=O)[O-])[C@@H]12.[Na+]`, the result with Aspergillus fumigatus [1] was inactive. Besides, the “inhibition zone (IZ)” value in the assay on Aspergillus fumigatus [2] is listed as 32 mm; in the assay on Aspergillus fumigatus [3], 21 mm; in the assay with Aspergillus fumigatus [4], 16 mm.

With `CC[C@H](C)C(=O)O[C@H]1CCC[C@@H]2CC[C@H](C)[C@H](CC[C@@H](O)C[C@@H](O)CC(=O)[O-])[C@H]21.[Na+]`, in the assay with Aspergillus fumigatus [1], the outcome was inactive. Besides, the “inhibition zone (IZ)” value with Aspergillus fumigatus [2] is recorded as 22 mm; in the assay with Aspergillus fumigatus [3], 18 mm.

As to `C[C@H]1C(=O)C=C2CCCC[C@@H]2[C@H]1CC[C@@H](O)C[C@@H](O)CC(=O)O`, in the assay with Aspergillus fumigatus [5], the outcome was inactive.
